Screens deposited in PubChem BioAssay by Broad Institute.
CAL PDZ FP-1: blocks peptide binding to the human CAL PDZ domain; Q9HD26; purified CAL PDZ, TMR-peptide fluorescence polarization, 1 h; inhibition, % at 24.9 µM; hit rate 0.92% among 300,000;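 active means mean inhibition of at least 30% with at least half of replicates also reaching 30%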;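 further: 0% = DMSO neutral control and 100% = excess unlabeled competitor peptide PRC23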
miR-122 sensor: inhibitors of miR-122 in Huh7 cells; activation (reporter increase), % at 12.5 µM; hit rate 0.3% among 340,000; Huh7 miR-122 Renilla luciferase sensor, 48 h; neutral wells = 0, positive control = 100;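 active means mean replicate activation score at least 90 and every replicate individually at or above 90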;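 further: higher luciferase means less miR-122 activity so hits act as miR-122 inhibitors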
CAL PDZ FP-2: human CAL PDZ-peptide interaction inhibition; inhibition, % at 20 µM; purified CAL PDZ, TMR-peptide fluorescence polarization, 1 h; hit rate 0.02% among 330,000; Q9HD26;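 active means highest replicate inhibition of at least 40%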;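 further: plate controls were DMSO neutral control wells for no effect and unlabeled competitor peptide control wells for full effect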
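Material: tagged CAL PDZ domain; buffer or medium: 25 mM sodium phosphate pH 7.4, 150 mM NaCl, TCEP, IgG, Thesit; compound dosing: single point, 20 µM; schedule: 1 h incubation at room temperature before polarization reading; measured by: FP readout, S and P plane fluorescence; read-out basis: percent inhibition from loss of millipolarization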
Keap1-Nrf2 PPI: Keap1-Nrf2 (human) interaction inhibition; hit rate 0.15% among 340,000; Keap1 Kelch-Nrf2 peptide fluorescence polarization, 1536-well; Q14145; inhibition, % at 9.4 µM; in the data active means inhibition above about 12%;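 further: human Keap1 Kelch domain with fluorescein labeled Nrf2 9mer peptide probe; 0% = neutral control wells and 100% = peptide positive control; higher means more block of Keap1 binding to Nrf2 peptide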
Target sequence (Q14145 whole entry, looked up, the tested form may be a part): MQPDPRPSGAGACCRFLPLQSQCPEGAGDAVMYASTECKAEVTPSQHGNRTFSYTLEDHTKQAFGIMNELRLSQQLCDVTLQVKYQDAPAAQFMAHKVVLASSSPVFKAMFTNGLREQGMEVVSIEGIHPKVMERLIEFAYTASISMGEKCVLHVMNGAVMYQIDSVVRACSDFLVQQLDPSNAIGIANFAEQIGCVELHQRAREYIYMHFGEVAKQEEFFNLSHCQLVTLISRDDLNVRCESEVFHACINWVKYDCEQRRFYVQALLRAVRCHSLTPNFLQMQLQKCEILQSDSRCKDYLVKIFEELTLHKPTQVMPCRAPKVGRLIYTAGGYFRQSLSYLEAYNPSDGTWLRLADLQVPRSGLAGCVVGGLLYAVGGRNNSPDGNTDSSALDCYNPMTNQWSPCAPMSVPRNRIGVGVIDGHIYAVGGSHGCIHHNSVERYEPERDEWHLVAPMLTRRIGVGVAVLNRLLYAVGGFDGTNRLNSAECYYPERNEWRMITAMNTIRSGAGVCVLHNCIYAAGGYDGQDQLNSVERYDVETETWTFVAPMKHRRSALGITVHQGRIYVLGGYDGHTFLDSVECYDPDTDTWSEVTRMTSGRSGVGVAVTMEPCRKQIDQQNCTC
LANA DNA inh: blocks KSHV LANA C-terminal domain binding to DNA. MBP-C-LANA/FAM-LBS DNA binding, fluorescence polarization. inhibition, % at 9 µM. hit rate 0.078% among 340,000. AID 504423;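 active means highest replicate inhibition at or above 60% at 9 µM, even if other replicates fall short; inactive means all replicates below 60% inhibition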;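 further: 0% = neutral control wells and 100% = 4 µM acridine orange control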
* marks the source's active call; other numbers are inactive results; . = no result shown; + = active, no number; ! = a repeat was not active; [ ] = dose if it differs, or a comment. An excerpt weighted towards active compounds, which were near 1.1% of everything screened.

SMILES | CAL PDZ FP-1 | miR-122 sensor | CAL PDZ FP-2 | Keap1-Nrf2 PPI | LANA DNA inh
CCCCN(CCCC)S(=O)(=O)c1ccc(NS(=O)(=O)c2ccc(NC(C)=O)cc2)cc1 | -3.0 | -5.0 | -2.9 | 1.0 | -0.1
C[n+]1c2cc(N)ccc2cc2ccc(N)cc21 | 0.6 | 1.1 | 8.4 | + | 195.3*
Cc1[nH]c(=O)c(C(=O)/C=C/c2ccccc2F)c2c1CCCC2 | . | 182.5* | -0.4 | 3.3 | 1.9
CNC[C@H]1Oc2cc(C#CC3(O)CCCC3)ccc2S(=O)(=O)N([C@H](C)CO)C[C@H]1C | . | 50.2[16.7 µM] | . | . | .
Cc1ccc(S(=O)(=O)N2CCC(C(=O)OCC(=O)Nc3cc(S(C)(=O)=O)ccc3Cl)CC2)cc1C | 40.4* | -5.6 | 6.0 | -0.3 | 0.7
COc1ccc(CN2CCNC(=O)C2CC(=O)N(C)CCC2CCOCC2)cc1OC (configuration not stated) | 93.1* | -7.8 | 0.1 | 2.4 | -0.3
Cc1cc(C)c2c(c1)/C(=N/NC(=O)c1ccc(O)cc1)CCC2 | 68.6* | . | 0.3 | -1.4 | -0.1
C[C@H]1CN([C@@H](C)CO)S(=O)(=O)c2ccc(-c3ccc(F)cc3)cc2O[C@@H]1CN(C)S(C)(=O)=O | . | 14.0[16.7 µM] | . | . | .
C[N+]1(CC(=O)OC2CCCCCCCCCCC2)CCCC1 | 96.5* | . | -0.7 | -0.6 | -1.3
COc1ccc(S(=O)(=O)N(C)C[C@@H]2Oc3cc(C#CC4CC4)ccc3S(=O)(=O)N([C@@H](C)CO)C[C@@H]2C)cc1 | . | 4.1[16.7 µM] | . | . | .
N[C@@H](Cc1cc(I)c(Oc2ccc(O)c(I)c2)c(I)c1)C(=O)O | -2.8 | 93.2*! | 0.8 | -4.7 | 1.8
CCOC(=O)c1ccc([N+](=O)[O-])c(CS(=O)(=O)c2ccc(Cl)cc2)c1 | 1.2 | 4.4 | -0.7 | 4.1 | -3.6
CCN(CC)c1ccc(NC(=O)C2CC(=O)N(Cc3ccccc3)C2)cc1 (configuration not stated) | 100.8* | . | -0.8 | 3.2 | 1.8
C[C@H](CO)N1C[C@H](C)[C@H](CN(C)C(=O)Nc2ccc(F)cc2)Oc2ncc(C#CC3CC3)cc2C1=O | . | -9.8[16.7 µM] | . | . | .
C[C@@H]1CN([C@@H](C)CO)C(=O)c2cc(C3=CCCC3)cnc2O[C@@H]1CN(C)C(=O)CN1CCOCC1 | . | 25.0[16.7 µM] | . | . | .
CCNc1c([N+](=O)[O-])c(=O)oc2ccccc12 | 56.2* | . | -2.2 | -1.8 | -0.5
C[C@@H]1CN([C@H](C)CO)C(=O)c2cccc(NC(=O)c3ccc(-c4nccs4)cc3)c2O[C@H]1CN(C)CC1CCCCC1 | . | -5.1[16.7 µM] | . | . | .
O=C1NC(=O)/C(=C\c2ccc(Cl)cc2Cl)N1 | 5.6 | -8.0 | -0.3 | 1.1 | 3.6
CCS(=O)(=O)Nc1ccc2c(c1)C(=O)N(C)[C@@H]1CC[C@H](CC(=O)Nc3ccccc3)O[C@H]1CO2 | . | -5.0[16.7 µM] | . | . | .
CCOC(=O)c1c(NC(=O)C2CCCCC2)sc2c1CCN(CC)C2 | 45.4* | -15.4 | -0.7 | -6.1 | -1.7
COc1cc(C)c(C(C)C)cc1S(=O)(=O)N1CCN(C)CC1 | -3.7 | 149.0* | 0.5 | -5.6 | -2.7
COc1ccc(CNc2ccc(-c3ccccc3OC)nn2)cc1 | 55.5* | -7.9 | -1.3 | 2.1 | 0.7
Cc1cc(C)cc(NC(=O)N2CCCC2C(=O)NCc2ccco2)c1 (configuration not stated) | 75.6* | . | 0.3 | 1.5 | -0.7
CCOC(=O)/C=C1/SCC(=O)N1Cc1ccc(Br)cc1 | -2.9 | -1.5 | -0.9 | -4.3 | 0.7
CCC1(c2ccccc2)NC(=O)N(CC(=O)Nc2ccc3c(c2)CCC3)C1=O (configuration not stated) | . | 17.0 | . | . | .
SMILES | CAL PDZ FP-1 | miR-122 sensor | CAL PDZ FP-2 | Keap1-Nrf2 PPI | LANA DNA inh
CC1CCN(C(=S)Nc2ccc(SC(F)F)cc2)CC1 | -2.0 | . | -0.8 | 2.1 | -0.1
CCc1ccccc1NC(=O)c1cnn(-c2ccccc2)c1C | 75.3* | -5.4 | . | 2.0 | -0.8
C[C@H]1CN([C@@H](C)CO)C(=O)c2cc(NS(=O)(=O)c3cn(C)cn3)ccc2O[C@H]1CN(C)C(=O)NC1CCCCC1 | . | -1.9[16.7 µM] | . | . | .
COc1ccc(N2CCN(CC(=O)Nc3ncc(C)s3)CC2)cc1 | -11.7 | . | . | 0.7 | 0.0
CN(C)S(=O)(=O)Oc1ccc(C(=O)Nc2cccc(Cl)c2)cc1 | -8.4 | . | -0.5 | 4.5 | 0.1
CC1(C)[C@@H](O)CC[C@]2(C)[C@H]3C(=O)C=C4[C@@H]5C[C@@](C)(C(=O)O)CC[C@]5(C)CC[C@@]4(C)[C@]3(C)CC[C@@H]12 | -4.2 | -0.4 | -1.1 | 2.2 | 2.9
S=C(NCC1CCCCC1)Nc1ccc(Oc2ccccc2)cc1 | -1.4 | 117.5* | -1.7 | 8.1 | 1.7
CO[C@H]1CN(C)C(=O)c2cc(NS(C)(=O)=O)ccc2OC[C@@H](C)N(Cc2cccnc2)C[C@H]1C | . | 5.6[16.7 µM] | . | . | .
CCn1cc(C2=NC(CC(C)C)CO2)c2ccccc21 (configuration not stated) | 65.4* | 3.3 | -2.4 | 4.4 | 0.3
Cc1cccc(N2CC(O)(c3cccs3)[N+]3=C2CCCC3)c1C (configuration not stated) | -2.9 | . | -1.6 | 3.6 | 1.3
C[C@@H]1CN([C@@H](C)CO)C(=O)c2cccc(NS(=O)(=O)c3cn(C)cn3)c2O[C@@H]1CN(C)C(=O)Nc1cccc2ccccc12 | . | -5.5[16.7 µM] | . | . | .
COC1OC2COC(c3ccccc3)OC2C2OC12 (configuration not stated) | 143.9* | -9.5 | -0.8 | -0.5 | -0.5
CCOC(=O)c1ccc(-n2ccnc2)c(NC(=O)c2cccc(Br)c2)c1 | . | 128.3* | -1.7 | 3.9 | -1.2
COc1ccc2[nH]cc(CCNC(=O)Cc3ccc(F)cc3)c2c1 | 78.9* | -1.1 | -4.0 | -1.8 | -1.0
CO[C@H]1CN(C)C(=O)c2ccc(NC(=O)C3CC3)cc2OC[C@@H](C)N(C(=O)c2ccccc2F)C[C@H]1C | . | -11.2[16.7 µM] | . | . | .
COc1cc(OC)cc(C(=O)NNC(=O)c2ccc3c(c2)OCCO3)c1 | . | 2.7 | 0.3 | -1.6 | -2.5
CCC(=O)N1[C@H](CO)[C@@H]2c3ccccc3N(C(=O)CC(F)(F)F)C[C@@H]21 | . | -16.7[16.7 µM] | . | . | .
CC(=O)c1cc(C(=O)Nc2ccc3ccccc3c2)c(C)o1 | . | -4.7 | -0.7 | -2.1 | -0.4
CC(=O)N1[C@H](CO)[C@H]2c3ccccc3N(C(=O)c3ccccc3)C[C@H]21 | . | -18.2[16.7 µM] | . | . | .
COc1cc(-c2nnc(-c3cc(OC)c(OC)c(OC)c3)o2)cc(OC)c1OC | 44.3* | 1.8 | -1.7 | 1.9 | -0.8
Cc1cc(C(=O)NNC(=O)c2ccc(Cl)c(S(N)(=O)=O)c2)c(C)o1 | 64.1* | 1.5 | 0.1 | 0.5 | 10.0
COc1ccc(NS(=O)(=O)c2cc(NC(=O)c3ccc(C)o3)ccc2N2CCCCC2)cc1 | -1.3 | . | -0.5 | -2.0 | -0.4
CCOCC(=O)Nc1c(C(=O)N2CCN(c3ncccn3)CC2)oc2ccccc12 | 1.8 | 125.3* | -3.2 | 3.9 | 1.2
